Screening results deposited in PubChem BioAssay by The Scripps Research Institute Molecular Screening Center.
GPR7 antag: GPR7 receptor antagonists, primary screen, cell-based, fluorescence, single concentration. AID 1861, 2009. Neuropeptides B/W receptor type 1 (Homo sapiens), P48145. inhibition, % at 4.4 µM. 290,000 compounds, 1.1% hits. GPR7-expressing cells, fluorescence antagonist assay; in the data active = inhibition above about 16%, passing the limit was not always enough;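 note: cells stimulated with the agonist NPW; 0% = agonist with vehicle and 100% = vehicle without agonist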
OX1R antag-1: OX1R (HCRTR1) antagonists, primary screen, fluorescence, CHO/OX1R cells, Fluo-8 calcium, orexin A | AID 434989, 2010 | Orexin/Hypocretin receptor type 1 (Homo sapiens), O43613 | inhibition, % at 5 µM | Fluo-8 calcium fluorescence | 330,000 compounds, 0.43% hits;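 active = inhibition above its plate's threshold, mean inhibition of all tested compounds on the plate plus 3 SD, cut at about 37% in these data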;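 note: 0% = orexin A challenge wells and 100% = SB-334867-A antagonist wells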
Target sequence (O43613 whole entry, looked up): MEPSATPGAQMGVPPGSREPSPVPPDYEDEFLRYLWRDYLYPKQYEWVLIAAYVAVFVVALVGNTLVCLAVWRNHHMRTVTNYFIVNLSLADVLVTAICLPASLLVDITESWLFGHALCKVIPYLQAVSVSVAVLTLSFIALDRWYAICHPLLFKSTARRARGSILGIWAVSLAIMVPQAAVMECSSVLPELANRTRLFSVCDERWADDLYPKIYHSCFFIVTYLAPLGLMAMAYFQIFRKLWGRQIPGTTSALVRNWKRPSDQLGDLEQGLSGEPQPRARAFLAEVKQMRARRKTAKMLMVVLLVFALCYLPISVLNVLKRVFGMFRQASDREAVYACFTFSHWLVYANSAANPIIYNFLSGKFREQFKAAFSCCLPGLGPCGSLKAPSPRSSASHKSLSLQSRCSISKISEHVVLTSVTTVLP
TAAR1 agonist: human TAAR1 agonists, primary screen, Fluo-8 calcium fluorescence, CHO RD-HGA16 cells. vehicle wells 0%, saturating PEA agonist 100%. 360,000 compounds, 0.99% hits. Trace amine-associated receptor 1 (Homo sapiens), Q96RJ0. activation, % at 3 µM. AID 624467, 2012;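 active = activation above the mean activation of all test compounds in the run plus 3 SD, cut at about 38% in these data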
Target sequence (Q96RJ0 whole entry, looked up): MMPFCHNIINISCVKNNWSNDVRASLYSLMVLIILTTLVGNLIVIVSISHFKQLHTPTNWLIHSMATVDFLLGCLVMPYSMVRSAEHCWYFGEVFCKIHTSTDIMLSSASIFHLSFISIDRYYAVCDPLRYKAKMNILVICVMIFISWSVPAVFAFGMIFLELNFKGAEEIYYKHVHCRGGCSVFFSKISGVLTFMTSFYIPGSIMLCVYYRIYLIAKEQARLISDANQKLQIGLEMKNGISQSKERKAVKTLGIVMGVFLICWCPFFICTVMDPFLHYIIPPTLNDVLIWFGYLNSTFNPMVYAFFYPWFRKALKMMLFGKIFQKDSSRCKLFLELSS
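System: CHO RD-HGA16 cells carrying human TAAR1 plus Gα16; Incubation: 17-24 h seeding, 75 min 37 °C dye, 30 min RT; Measured by: Fluo-8 fluorescence, 5 s baseline then 140 s kinetic read; Control set: DMSO and PEA EC100; Replication: single well for each compound.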
CHO parental Ca: ATP-evoked calcium signal inhibitors, parental CHO, primary screen, counter-screen for OX1R antagonist project, cell-based, fluorescence, Fluo-8 calcium dye | parental CHO-K1, ATP-induced calcium, Fluo-8 fluorescence | inhibition, % at 5.6 µM | 330,000 compounds, 0.63% hits | AID 463079, 2010;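 active = inhibition above that plate's mean sample inhibition plus 3 SD, cut at about 26% in these data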;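 note: 0% = ATP-challenged DMSO wells and 100% = DMSO wells without ATP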
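Material: Parental CHO cells | Reagent: ATP | Compound dosing: Single nominal dose of 5.6 µM per compound | Detection: Intracellular calcium via Fluo-8 no-wash fluorescent dye | Read-out: % inhibition of ATP-induced calcium mobilization | Benchmarks: Low control ATP plus DMSO, high control DMSO only | Replicates: Singlicate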
OX1R antag-2: antagonists of human orexin 1 receptor (OX1R); Orexin/Hypocretin receptor type 1 (Homo sapiens), O43613; OX1R-expressing cells, FRET antagonist read-out; inhibition, % at 6.6 µM; 330,000 compounds, 1.8% hits; AID 485270, 2010; in the data active = inhibition mostly above about 38%, no sharp cut-off; inactive = mostly below about 40%;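 note: 0% = agonist challenge alone and 100% = reference antagonist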
TAAR1 antagonist: human TAAR1 antagonists, primary screen, Fluo-8 calcium fluorescence, CHO RD-HGA16 cells. 360,000 compounds, 1.5% hits. Trace amine-associated receptor 1 (Homo sapiens), Q96RJ0. inhibition, % at 3 µM. antagonist. AID 624466, 2012;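 active = inhibition above a per-plate cutoff, the mean inhibition of test compounds on that plate plus 3 SD, cut at about 49% in these data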;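 note: 0% = DMSO plus EC80 beta-PEA response and 100% = DMSO alone without agonist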
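Test system – hTAAR1-expressing CHO RD-HGA16 cells, Gα16-coupled · Also added – β-PEA at EC80 concentration, post-compound challenge · Compound – 3 µM, single point · Incubation – dye loading 75 min at 37 °C, then 30 min room temperature · Measured by – Fluo-8 intracellular calcium dye fluorescence, real-time kinetic reads · Benchmarks – vehicle and agonist controls · Replicates – singlicate, one well per test compound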
* = called active by the depositor. Only some compounds are listed: those with a hit (about 4.6% of all), similar ones and a draw of the others.

What do the screens show for `COc1ccc2c(CN3CCN(c4ccccc4F)CC3)cc(=O)oc2c1`?
TAAR1 agonist: -0.2; TAAR1 antagonist: 4.8

How did Cn1cc([N+](=O)[O-])c(C(=O)NNC(=O)c2ccc([N+](=O)[O-])cc2Cl)n1 do in these assays?
GPR7 antag: -9.4; OX1R antag-1: -13.4; TAAR1 agonist: -0.8; CHO parental Ca: 3.8; OX1R antag-2: 44.2*; TAAR1 antagonist: 13.8

How did CC(Nc1ncnc2ccccc12)c1ccccc1 (stereo unspecified) do in these assays?
GPR7 antag: 6.9; OX1R antag-1: 21.1; TAAR1 agonist: 5.2; CHO parental Ca: 38.2*; OX1R antag-2: 6.0; TAAR1 antagonist: 34.3

Results for CCOc1ccc(C(=O)CN2C(=O)NC3(CCCc4ccccc43)C2=O)cc1 (stereo unspecified) ?
TAAR1 agonist: 3.5; TAAR1 antagonist: 7.1

Results for O=[N+]([O-])c1ccc(-c2nnc3n2CCCCC3)cc1 ?
GPR7 antag: 1.2; OX1R antag-1: -15.5; TAAR1 agonist: 1.0; CHO parental Ca: -6.2; OX1R antag-2: 32.2*; TAAR1 antagonist: -13.5

How did COc1ccccc1CNc1ccc2c(c1)OC[C@H](CC(C)C)NS2(=O)=O do in these assays?
TAAR1 agonist: 4.3; TAAR1 antagonist: 32.6

Results for Cc1ccc2sc(NC(=O)CSc3nc(C)cc(C)c3C#N)nc2c1 ?
GPR7 antag: 5.7; OX1R antag-1: -17.2; TAAR1 agonist: 7.1; CHO parental Ca: -3.0; OX1R antag-2: 19.5; TAAR1 antagonist: 1.9

How did Cc1cc(C)c(C)c(C(=O)CSc2nnc(-c3ccc4[nH]c(C)c(C)c4c3)o2)c1C do in these assays?
GPR7 antag: -8.1; OX1R antag-1: -22.7; TAAR1 agonist: 6.2; CHO parental Ca: -4.6; OX1R antag-2: 12.8; TAAR1 antagonist: 69.4*

Results for Cc1ccc2nsnc2c1S(=O)(=O)NCc1ccc2c(c1)OCO2 ?
GPR7 antag: -3.4; OX1R antag-1: -36.0; TAAR1 agonist: 8.6; CHO parental Ca: 1.6; OX1R antag-2: 43.5*; TAAR1 antagonist: -5.3

What do the screens show for `COc1ccccc1Nc1nc(NCCO)nc(N)c1[N+](=O)[O-]`?
GPR7 antag: -10.7; OX1R antag-1: -17.5; TAAR1 agonist: 20.6; CHO parental Ca: -6.3; OX1R antag-2: 19.7; TAAR1 antagonist: 8.8

Results for O=C(NCCSc1c[nH]c2ccccc12)c1ccco1 ?
GPR7 antag: -4.8; OX1R antag-1: -3.2; TAAR1 agonist: -0.1; CHO parental Ca: 2.1; OX1R antag-2: 14.2; TAAR1 antagonist: -17.2

How did COc1ccc(-c2cc(-c3nnc(COC(=O)C4CC4)o3)c3ccccc3n2)cc1OC do in these assays?
GPR7 antag: -7.6; OX1R antag-1: -13.4; TAAR1 agonist: 8.9; CHO parental Ca: -2.2; OX1R antag-2: 19.3; TAAR1 antagonist: 51.9*

Results for Nc1nc(CSC(=S)N2CCN(c3ccccc3)CC2)nc(Nc2ccc(F)cc2)n1 ?
GPR7 antag: -8.8; OX1R antag-1: -13.7; TAAR1 agonist: 2.8; CHO parental Ca: -16.3; OX1R antag-2: 24.8; TAAR1 antagonist: -2.7

How did Cc1ccc(C)c(NC(=O)CN(C)C(=O)c2ccc(COc3ccccc3)cc2)c1 do in these assays?
TAAR1 agonist: 1.5; TAAR1 antagonist: -9.6

What do the screens show for `O=C(COc1cccc(F)c1)N[C@@H](Cc1ccccc1)c1nc2ccccc2[nH]1`?
GPR7 antag: -1.7; OX1R antag-1: 12.1; TAAR1 agonist: 4.7; CHO parental Ca: -12.0; OX1R antag-2: 60.6*; TAAR1 antagonist: -2.4

Results for O=[N+]([O-])c1ccc(N2CCN(c3cccc(Cl)c3)CC2)cn1 ?
GPR7 antag: 20.7*; OX1R antag-1: -13.7; TAAR1 agonist: 6.1; CHO parental Ca: 0.0; OX1R antag-2: 9.4; TAAR1 antagonist: 7.7

What do the screens show for `O=C1NC[C@H](CCCCN2C[C@H](Cc3ccc(O)cc3)N(CCc3ccccc3)C(=O)C2=O)N(CC2CCCCC2)C1=O`?
TAAR1 agonist: 1.1; TAAR1 antagonist: -6.5

What do the screens show for `Cc1cccc(NC(=O)c2ccc(N3C(=O)C4C5C=CC(C6CC56)C4C3=O)cc2)c1` (stereo unspecified)?
GPR7 antag: 13.6; OX1R antag-1: 32.9; TAAR1 agonist: 11.9; CHO parental Ca: 45.5*; OX1R antag-2: 17.6; TAAR1 antagonist: 68.5*

Results for COc1ccc(CCNC(=O)C(=O)NCC2CCCN2S(=O)(=O)c2ccccc2)cc1OC (stereo unspecified) ?
OX1R antag-1: -7.4; TAAR1 agonist: 16.7; CHO parental Ca: -15.2; OX1R antag-2: 24.9; TAAR1 antagonist: 49.1*

Results for COC(=O)c1ccccc1NC(=O)COC(=O)CO/N=C(\C)c1ccc2c(c1)OCO2 ?
GPR7 antag: -5.4; OX1R antag-1: -16.5; TAAR1 agonist: 0.1; CHO parental Ca: -12.2; OX1R antag-2: 17.6; TAAR1 antagonist: 10.2

What do the screens show for `O=C(O)CCC(=O)NCCc1cccc(Cl)c1`?
GPR7 antag: 3.8; OX1R antag-1: -13.3; TAAR1 agonist: 38.2*; CHO parental Ca: -13.1; OX1R antag-2: 10.0; TAAR1 antagonist: 5.9

What do the screens show for `COc1ccccc1CC(=O)Nc1ccc([N+](=O)[O-])cc1O`?
GPR7 antag: 29.3*; OX1R antag-1: 14.8; TAAR1 agonist: 13.5; CHO parental Ca: 1.0; OX1R antag-2: 33.3; TAAR1 antagonist: 7.6

Results for COC(=O)C1=C(N)N(c2ccccc2C(F)(F)F)C2=C(C(=O)CCC2)C1c1ccc2c(c1)OCO2 (stereo unspecified) ?
GPR7 antag: 16.4; OX1R antag-1: -19.9; TAAR1 agonist: 1.4; CHO parental Ca: 47.9*; OX1R antag-2: 15.6; TAAR1 antagonist: 17.0

How did CC(C)(C)S(=O)(=O)N1C[C@@H]2C(=CC[C@H]3C(=O)N(c4ccccc4)C(=O)[C@@H]23)[C@@H]1CCO do in these assays?
TAAR1 agonist: 1.3; TAAR1 antagonist: 1.9

What do the screens show for `CC12CC3(C)CC(C)(C1)CC(C(=O)NCc1cccnc1)(C2)C3`?
GPR7 antag: 6.8; OX1R antag-1: -28.6; TAAR1 agonist: -0.2; CHO parental Ca: -14.2; OX1R antag-2: 5.3; TAAR1 antagonist: -1.2

How did COC(=O)[C@@]12C[C@@H](CC(=O)N3CCC(c4ccccc4)CC3)C(=O)N(Cc3ccc4c(c3)OCO4)C1=CCC(C)(C)C2 do in these assays?
TAAR1 agonist: 2.2; TAAR1 antagonist: -35.6
